Experimental data from ChEMBL document CHEMBL1770105, “Discovery and evaluation of pyrazolo[1,5-a]pyrimidines as neuropeptide Y1 receptor antagonists” (Bioorg Med Chem Lett, 2011).

How the values were obtained:
[1] = molecular target: T1, Neuropeptide Y receptor type 1 (Homo sapiens, UniProt P25929); test: Displacement of [125I]-PYY from human recombinant NPY Y1 receptor overexpressed in membrane of Sf9 cells
T1 sequence (P25929 whole entry): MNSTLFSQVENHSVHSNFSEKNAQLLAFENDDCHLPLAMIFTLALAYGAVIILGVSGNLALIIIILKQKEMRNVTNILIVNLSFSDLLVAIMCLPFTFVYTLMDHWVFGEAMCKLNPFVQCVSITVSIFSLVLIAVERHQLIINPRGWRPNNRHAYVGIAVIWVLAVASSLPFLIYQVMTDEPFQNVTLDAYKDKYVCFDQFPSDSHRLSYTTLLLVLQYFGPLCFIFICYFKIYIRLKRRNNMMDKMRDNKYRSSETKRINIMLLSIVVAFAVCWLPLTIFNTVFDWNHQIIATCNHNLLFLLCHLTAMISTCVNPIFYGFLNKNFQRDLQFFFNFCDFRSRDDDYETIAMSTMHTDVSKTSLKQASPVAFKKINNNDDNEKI
Summary of the method: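 Human Y1 receptor: 125I-PYY displacement on Sf9 membranes overexpressing recombinant hY1R. Ki values are single determinations run in triplicate.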

[2] = Ratio of fraction unbound drug level in brain to plasma in Mdr1a/1b knockout mouse to FVB mouse at 5 mg.kg, sc after 0.5 hrs; assay type: ADME, organism-based
Summary of the method: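 Brain and plasma levels measured in Mdr1a/1b knockout and wild-type FVB mice 0.5 h after a 5 mg/kg sc dose. Brain/plasma ratios calculated from unbound fractions, measured by equilibrium dialysis of brain homogenate and plasma. Result expressed as knockout B/P over FVB B/P.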

[3] = molecular target: T1, Neuropeptide Y receptor type 1; test: Antagonist activity at NPY Y1 receptor in human SK-N-MC cells assessed as inhibition of NPY-induced calcium mobilization by FLIPR assay; assay type: functional, cell-based
Summary of the method: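 SK-N-MC neuroblastoma cells plated at 25,000/well 4 days ahead, loaded with Fluo-3 for 1 h in 5% CO2, washed and resuspended in assay buffer (5 mM KCl, 115 mM NaCl, 0.96 mM NaH2PO4, 1 mM MgSO4, 2 mM CaCl2, 5 mM D-glucose) containing test compound.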

[4] = Plasma clearance in Sprague-Dawley rat at 1 mg/kg, iv and 3 mg/kg, po; assay type: ADME, organism-based
Summary of the method: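 Overnight-fasted, jugular-vein-cannulated SD rats (water ad libitum) dosed by oral gavage (3 mg/kg in 0.5% methyl cellulose, 2 mL/kg, n = 2) or iv via the jugular vein (1.0 mg/kg in 50% PEG, 1 mL/kg, n = 2).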

[5] = Fraction unbound in Sprague-Dawley rat plasma at 1 mg/kg, iv and 3 mg/kg, po; assay type: ADME, organism-based
[6] = system: Rattus norvegicus; test: Unbound plasma clearance in Sprague-Dawley rat 1 mg/kg, iv and 3 mg/kg, po; assay type: ADME, organism-based; conditions: in vivo
[7] = system: Rattus norvegicus; test: Antihypertensive activity in Sprague-Dawley rat assessed as inhibition of NPY-induced increase in arterial pressure at 3 mg/kg, iv; assay type: functional; conditions: Artery
Summary of the method: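 Overnight-fasted SD rats anesthetized with inactin (100 mg/kg ip), tracheal and femoral arterial/venous cannulae, on a heated pad. Arterial pressure and heart rate recorded every 5 s. NPY given as iv bolus every 15 min. After the third NPY bolus, compound given iv at 3 mg/kg in saline (1 mL/kg), followed by three further NPY injections.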

[8] = molecular target: T2, Corticotropin-releasing factor receptor 1 (Homo sapiens, UniProt P34998); test: Binding affinity to CRHR
T2 sequence (P34998 whole entry): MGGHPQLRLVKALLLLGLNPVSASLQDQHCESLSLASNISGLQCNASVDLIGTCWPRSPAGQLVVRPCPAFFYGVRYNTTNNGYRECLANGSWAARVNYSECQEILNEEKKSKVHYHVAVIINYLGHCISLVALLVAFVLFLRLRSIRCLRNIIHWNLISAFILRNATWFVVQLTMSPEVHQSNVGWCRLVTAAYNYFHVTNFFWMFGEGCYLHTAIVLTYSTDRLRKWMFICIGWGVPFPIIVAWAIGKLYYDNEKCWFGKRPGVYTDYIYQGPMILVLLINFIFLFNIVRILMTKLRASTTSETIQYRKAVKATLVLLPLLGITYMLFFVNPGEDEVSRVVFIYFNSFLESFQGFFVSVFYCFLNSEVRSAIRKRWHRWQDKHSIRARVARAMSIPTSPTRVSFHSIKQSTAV

[9] = Selectivity ratio of NPY Y1 receptor over CRHR

Row | SMILES | Ki [1] | Knockout-to-FVB ratio of unbound brain/plasma ratio [2] | other results
1 | COc1cc(Cl)c(-c2c(C)nn3c(NCCNCC(F)F)cc(C)nc23)c(Cl)c1 | 383 nM | 2 | 
2 | COc1cc(Cl)c(-c2c(C)nn3c(NCCNCCF)cc(C)nc23)c(Cl)c1 | 22 nM | 4 | 
3 | Cc1cc(NCCNC2CCOCC2)n2nc(C)c(-c3c(Cl)cccc3Cl)c2n1 | 7 nM |  | 
4 | CCN(CCN)c1nc(C)nc2c1c1ccccc1n2-c1c(C)cc(C)cc1C |  |  | Ratio [9]: 29; Ki [8]: 4470 nM

More lines, main results first:

Row | Ki [1] | SMILES | Knockout-to-FVB ratio of unbound brain/plasma ratio [2] | other results
5 | 5 nM | COc1cc(Cl)c(-c2c(C)nn3c(NCC(C)NC4CCOCC4)cc(C)nc23)c(Cl)c1 (racemic) | 10 | 
6 | 3 nM | CCOc1cc(Cl)c(-c2c(C)nn3c(NCCNC4CCOCC4)cc(C)nc23)c(Cl)c1 |  | IC50 [3]: 15 nM; clearance [4]: 28 mL/min/kg; fraction unbound [5]: 0.029; CL [6]: 996 mL/min/kg; inhibition in vivo at 3 mg/kg [7]: 47%
7 | 2300 nM | Cc1cc(C)c(-c2c(C)nn3c(NCCN)cc(C)nc23)c(C)c1 |  | Ki [8]: > 10000 nM
